Compounds with a hit are over-represented: about 2.9% of the library has one in this group of screens.
OX1R antag-1: human HCRTR1 antagonism | inhibition, % at 5 µM | AID 434989 | 330,000 compounds, 0.43% hits | O43613 | CHO/OX1R cells, Fluo-8 calcium fluorescence, orexin A;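 active = inhibition above its plate's threshold, mean inhibition of all tested compounds on the plate plus 3 SD, cut at about 37% in these data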
Target sequence (O43613 whole entry, looked up): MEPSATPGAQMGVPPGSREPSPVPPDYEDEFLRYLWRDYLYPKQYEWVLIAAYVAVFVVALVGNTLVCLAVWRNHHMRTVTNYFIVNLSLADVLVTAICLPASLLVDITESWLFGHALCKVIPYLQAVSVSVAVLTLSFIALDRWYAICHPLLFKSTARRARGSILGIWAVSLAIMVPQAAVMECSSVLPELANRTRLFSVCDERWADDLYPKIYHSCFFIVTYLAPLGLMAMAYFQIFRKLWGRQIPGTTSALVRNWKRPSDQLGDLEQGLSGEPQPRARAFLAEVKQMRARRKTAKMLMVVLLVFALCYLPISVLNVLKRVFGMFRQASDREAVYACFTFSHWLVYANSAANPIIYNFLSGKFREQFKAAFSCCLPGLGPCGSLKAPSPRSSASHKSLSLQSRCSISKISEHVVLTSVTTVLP
M1 ag parental: nonselective activator or artifact in parental CHO-K1 cells; Fluo-8 calcium fluorescence; scaled to maximal ATP response, vehicle zero; activation, % at 3 µM; 360,000 compounds, 0.48% hits; AID 602248; in the data active = activation above about 15%;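 note: untransfected CHO-K1 host cells lacking M1 receptor as counterscreen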
CHO-K1 Ca antag: M1 antagonist counterscreen hit in parental CHO-K1 cells; inhibition, % at 3 µM; ATP-induced calcium, Fluo-8 fluorescence; 360,000 compounds, 0.6% hits;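 active = inhibition above a per-plate cutoff, the plate's mean sample inhibition plus 3 SD, cut at about 24% in these data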
CHO-K1 Ca PAM: nonselective activator or artifact in parental CHO-K1 calcium assay | 360,000 compounds, 0.02% hits | ATP EC20, Fluo-8 calcium fluorescence; 0% at ATP EC20, 100% at ATP max | activation, % at 3 µM;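 active = activation above the run cutoff, the mean activation of all test compounds plus 3 SD, cut at about 40% in these data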;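 note: peak over basal fluorescence ratio in a 140 s read after ATP addition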
CHO parental Ca: counter-screen: ATP calcium response change in parental CHO cells | parental CHO-K1, ATP-induced calcium, Fluo-8 fluorescence | 330,000 compounds, 0.63% hits | inhibition, % at 5.6 µM | AID 463079;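 active = inhibition above that plate's mean sample inhibition plus 3 SD, cut at about 26% in these data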
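Test system: untransfected parental CHO cell line. Compound: one dose, 5.6 µM nominal. Detection: intracellular calcium via Fluo-8 no-wash fluorescent dye. Measure: % inhibition. Benchmarks: ATP-challenged DMSO wells low, unchallenged DMSO wells high.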
OX1R antag-2: blocks the human orexin 1 receptor; O43613; OX1R-expressing cells, FRET antagonist read-out; 330,000 compounds, 1.8% hits; inhibition, % at 6.6 µM; AID 485270; in the data active = inhibition mostly above about 38%, no sharp cut-off; inactive = mostly below about 40%
OX1R Fluo8 conf: OX1R (human) antagonism, confirmed; shares compounds with OX1R antag-1; CHO/OX1R cells, orexin A calcium Fluo-8 fluorescence; inhibition, % at 5 µM; 1,100 compounds, 38% hits; AID 492963; in the data active = inhibition above about 29%
CHO Ca counter: signal in parental CHO cells, OX1R antagonist counter-screen; shares compounds with OX1R antag-1; parental CHO-K1, ATP-induced calcium, Fluo-8 fluorescence; inhibition, % at 5.6 µM; 1,100 compounds, 9.3% hits;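 active = inhibition above a per-plate limit, the mean inhibition of that plate's test compounds plus 3 SD, cut at about 25% in these data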
OX1R HTRF conf: OX1R (human) antagonism, HTRF confirmed | shares compounds with OX1R antag-2 | AID 492964 | 1,800 compounds, 49% hits | inhibition, % at 6.6 µM | OX1R-expressing cells, HTRF antagonist assay; in the data active = inhibition above about 55%;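 note: CHO cells expressing OX1R stimulated with orexin A at about EC80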
CHO-K1 HTRF cnt: signal in parental CHO-K1 cells, OX1R antagonist counter-screen; HTRF counterscreen; shares compounds with OX1R antag-2; AID 493232; inhibition, % at 6.6 µM; 1,800 compounds, 48% hits; in the data active = inhibition above about 17%
Of the large screens only hits and unclear results are named; the others gave an inactive call (follow-up assays come after a bar, where shown).

COC(=O)c1ccc(CNC(=O)c2ccc3c(c2)S(=O)(=O)N=C2CCCCCN23)cc1	none
COc1ccc(OC)c(/C=N/NC(=O)c2cc3c(OC)cccc3[nH]2)c1	OX1R antag-1 71, OX1R antag-2 101 | OX1R Fluo8 conf 32 | CHO Ca counter inactive | OX1R HTRF conf 89 | CHO-K1 HTRF cnt inactive
COc1ccc(C(=O)NCc2cc(C)nc3ccccc23)cc1OC	none
CN(C)C(=O)c1ccc(NC(=O)c2cccc(S(=O)(=O)N3CCN(Cc4ccccc4)CC3)c2)cc1	none (no result: OX1R antag-1, CHO parental Ca, OX1R antag-2)
NC(=O)c1ccc(N2CCN(c3ccccc3F)CC2)c([N+](=O)[O-])c1	none | OX1R Fluo8 conf inactive | CHO Ca counter inactive
CC(C)n1c(=O)[nH][nH]c1=S	OX1R antag-1 39, OX1R antag-2 63 | OX1R Fluo8 conf 55 | CHO Ca counter inactive | OX1R HTRF conf 79 | CHO-K1 HTRF cnt inactive
O=C(c1cccc(N2CCNC2=O)c1)N1CCCC(Nc2cccc(F)c2)C1 (stereo not drawn)	OX1R antag-2 98 | OX1R Fluo8 conf 68 | CHO Ca counter inactive | OX1R HTRF conf 71 | CHO-K1 HTRF cnt inactive
O=C(c1ccc2ccccc2c1)C1CCCN(S(=O)(=O)c2cccnc2)C1 (stereo not drawn)	none | OX1R Fluo8 conf inactive | CHO Ca counter inactive
CCOC(=O)c1oc2ccc(S(=O)(=O)Nc3ccc4c(c3)n(C)c(=O)n4C)cc2c1C	OX1R antag-1 47 | OX1R Fluo8 conf inactive | CHO Ca counter inactive
CC(C)C(C(=O)Nc1nccs1)c1ccc(Cl)cc1 (stereo not drawn)	none
Cn1c(CNc2nc(-c3ccccc3)cs2)nnc1SCC(=O)N1CCc2ccccc21	OX1R antag-1 47, OX1R antag-2 80 | OX1R Fluo8 conf inactive | CHO Ca counter inactive | OX1R HTRF conf inactive | CHO-K1 HTRF cnt inactive
O=C(Nc1cccc(F)c1)C1CCCN1S(=O)(=O)c1cccc2cccnc12 (stereo not drawn)	OX1R antag-2 71 | OX1R Fluo8 conf 31 | CHO Ca counter inactive | OX1R HTRF conf 89 | CHO-K1 HTRF cnt inactive
Cc1ccc(NC(=O)COc2cccc(Oc3ccccc3)c2)cc1S(=O)(=O)N1CCOCC1	OX1R antag-1 45, OX1R antag-2 30 | OX1R Fluo8 conf 32 | CHO Ca counter inactive | OX1R HTRF conf inactive | CHO-K1 HTRF cnt inactive
Nc1nnc(SCc2nc3scc(-c4ccccc4)c3c(=O)[nH]2)s1	none | OX1R Fluo8 conf inactive | CHO Ca counter inactive
COC(=O)/C=C1\SC(=Nc2ccc(Cl)c(Cl)c2)NC1=O	none
CCC1CN(S(=O)(=O)c2cc(-c3cc(C)no3)ccc2OC)c2cc(C)ccc2O1 (stereo not drawn)	OX1R antag-1 63, OX1R antag-2 73 | OX1R Fluo8 conf inactive | CHO Ca counter inactive | OX1R HTRF conf 86 | CHO-K1 HTRF cnt inactive
COc1ccc(N(CC(=O)NCCSCc2ccc(Cl)cc2)S(C)(=O)=O)cc1Cl	none
Fc1ccc2c(c1)Sc1ccc(Cl)cc1CC2N1CCN(CCC2OCCO2)CC1 (stereo not drawn)	none | OX1R Fluo8 conf inactive | CHO Ca counter inactive
CCCCC(CC)CO (stereo not drawn)	none
CCOc1ccccc1N(CC(=O)NCCSCc1ccco1)S(=O)(=O)c1ccccc1	OX1R antag-1 43, OX1R antag-2 84 | OX1R Fluo8 conf 47 | CHO Ca counter inactive | OX1R HTRF conf 80 | CHO-K1 HTRF cnt inactive
COc1ccc(CCNC(=O)COc2ccc(-c3ccccc3)cc2)cc1OC	OX1R antag-2 75 | OX1R Fluo8 conf 38 | CHO Ca counter 39 | OX1R HTRF conf 82 | CHO-K1 HTRF cnt inactive
COc1cccc(NC(=O)[C@@H]2CCCN2S(=O)(=O)c2cccc3cccnc23)c1	OX1R antag-1 47, OX1R antag-2 84 | OX1R Fluo8 conf 50 | CHO Ca counter inactive | OX1R HTRF conf 84 | CHO-K1 HTRF cnt inactive
COc1ccc(C)cc1NC(=O)C1CCCN(S(=O)(=O)c2cccc3cccnc23)C1 (stereo not drawn)	OX1R antag-2 79 | OX1R Fluo8 conf inactive | CHO Ca counter inactive | OX1R HTRF conf 80 | CHO-K1 HTRF cnt inactive
CCOc1ccc(/C=N/NC(=O)c2cc3c(OC)cc(OC)cc3[nH]2)cc1OC	OX1R antag-2 81 | OX1R Fluo8 conf 42 | CHO Ca counter inactive | OX1R HTRF conf 89 | CHO-K1 HTRF cnt inactive
Cc1cccc(/C=C2\Oc3cc(OS(C)(=O)=O)ccc3C2=O)c1	none
O=C(Nc1ccc(S(=O)(=O)Nc2nccs2)cc1)c1c(F)c(F)c(F)c(F)c1F	none
Cc1ccc2cc(C)c3nnc(SCC(=O)Nc4nc5c(s4)CCCC5)n3c2c1C	OX1R antag-2 84 | OX1R Fluo8 conf 41 | CHO Ca counter inactive | OX1R HTRF conf 75 | CHO-K1 HTRF cnt inactive
CCOC(=O)C1CCN(CC(=O)Nc2cc(S(=O)(=O)N3CCCCC3)ccc2Cl)CC1	none (no result: OX1R antag-1, CHO parental Ca, OX1R antag-2)
CC(=O)c1c(C)[nH]c(C(=O)CN2CCN(S(=O)(=O)c3ccc(C(C)C)cc3)CC2)c1C	none | OX1R Fluo8 conf inactive | CHO Ca counter inactive
CC(=O)c1ccc(OCC(=O)Nc2ccc3c(c2)OCO3)cc1	none (no result: OX1R antag-1, CHO parental Ca, OX1R antag-2)
CN(C)S(=O)(=O)c1ccc(-c2csc(N/N=C/c3ccco3)n2)cc1	none | OX1R Fluo8 conf 70 | CHO Ca counter inactive
CNC(=S)N(C1=NCC(c2ccc([N+](=O)[O-])cc2)S1)c1ccccc1 (stereo not drawn)	none | OX1R Fluo8 conf inactive | CHO Ca counter inactive
O=C(NCc1ccc(F)cc1)C1CCCN(C(=O)NCc2ccccc2)C1 (stereo not drawn)	none
COC(=O)c1c(C)[nH]c(C(=O)COC(=O)CCNS(=O)(=O)c2cccc(C(F)(F)F)c2)c1C	none | OX1R Fluo8 conf inactive | CHO Ca counter inactive
CCc1ccc(NS(=O)(=O)c2ccc3[nH]cc(C(=O)N4CCc5ccccc54)c(=O)c3c2)cc1	none | OX1R Fluo8 conf 32 | CHO Ca counter inactive
O=c1c(/C=C(\O)c2ccccc2)nc2ccccc2n1-c1ccccc1	OX1R antag-1 61 | OX1R Fluo8 conf inactive | CHO Ca counter inactive
O=C(NC(Cc1c[nH]c2ccccc12)C(=O)N/N=C/c1cccnc1)c1cccs1 (stereo not drawn)	OX1R antag-2 71 | OX1R Fluo8 conf inactive | CHO Ca counter inactive | OX1R HTRF conf inactive | CHO-K1 HTRF cnt inactive
Cn1c(=O)c(C(=O)COC(=O)c2cc(-c3ccco3)nc3ccccc23)c(N)n(CC2CC2)c1=O	OX1R antag-2 69 (no result: M1 ag parental, CHO-K1 Ca antag, CHO-K1 Ca PAM) | OX1R Fluo8 conf inactive | CHO Ca counter inactive | OX1R HTRF conf 64 | CHO-K1 HTRF cnt inactive
